Test results: ChEMBL document CHEMBL4261600 (Eur J Med Chem, 2018)
Activity calls are given as the source filed them. The calls are words filed in the database; no cut-off is given here.

Assays:
[1] = test system: Phosphatidylinositol 4,5-bisphosphate 3-kinase catalytic subunit alpha isoform (Homo sapiens), P42336 [E545A]; assay: Binding affinity to human partial length PIK3CA E545A mutant (R108 to N1068 residues) expressed in mammalian expression system assessed as remaining unbound target protein level at 1000 nM by Kinomescan method relative to control
In short: (§1)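 KINOMEscan competition-binding profiling across the panel of 468 kinases and mutants, with inhibitor tested at 1 μM. Binding is expressed as percent of control, with DMSO as the reference control.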

[2] = target: Serine/threonine-protein kinase Nek10 (Homo sapiens) (UniProt Q6ZWH5); assay: Binding affinity to wild-type human partial length NEK10 (L488 to R809 residues) expressed in mammalian expression system assessed as remaining unbound target protein level at 1000 nM by Kinomescan method relative to control
[3] = MRT (0 to t) in Sprague-Dawley rat at 3 mg/kg, iv by LC-MS/MS analysis; type: ADME, organism-based; settings: in vivo
[4] = target: Fibroblast growth factor receptor 4 (Homo sapiens) (UniProt P22455); assay: Binding affinity to wild-type human partial length FGFR4 (G402 to E713 residues) expressed in bacterial expression system assessed as remaining unbound target protein level at 1000 nM by Kinomescan method relative to control
[5] = test system: Tyrosine-protein kinase ABL1 (Homo sapiens), P00519 [F317L]; assay: Binding affinity to human phosphorylated ABL1 F317L mutant (S229 to K512 residues) expressed in mammalian expression system assessed as remaining unbound target protein level at 1000 nM by Kinomescan method relative to control
In short: (§2)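 Single-point competition binding screen across a panel of 468 kinases and mutants, with the inhibitor at 1 μM. Binding is read out as percent of a DMSO control, and targets below 1 percent control were classed as strong binders.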

[6] = target: Myosin light chain kinase 2, skeletal/cardiac muscle (Homo sapiens) (UniProt Q9H1R3); assay: Binding affinity to wild-type human partial length MYLK2 (D258 to K570 residues) expressed in bacterial expression system assessed as remaining unbound target protein level at 1000 nM by Kinomescan method relative to control
In short: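 KINOMEscan binding panel of 468 kinases/mutants. Inhibitor was tested at a single concentration of 1 μM. Binding is reported as percent of control, defined relative to a DMSO control.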

MV4-11 = assay: Induction of apoptosis in human MV4-11 cells assessed as decrease in BCL-2 level up to 3 uM after 2 hrs by immunoblotting analysis; type: functional, cell-based
[7] = test system: Phosphatidylinositol 4,5-bisphosphate 3-kinase catalytic subunit alpha isoform (Homo sapiens), P42336 [H1047L]; assay: Binding affinity to human partial length PIK3CA H1047L mutant (R108 to N1068 residues) expressed in mammalian expression system assessed as remaining unbound target protein level at 1000 nM by Kinomescan method relative to control; in short: as §1
[8] = target: NUAK family SNF1-like kinase 2 (Homo sapiens) (UniProt Q9H093); assay: Binding affinity to wild-type human partial length SNARK (P22 to A333 residues) expressed in mammalian expression system assessed as remaining unbound target protein level at 1000 nM by Kinomescan method relative to control
[9] = target: Serine/threonine-protein kinase ULK3 (Homo sapiens) (UniProt Q6PHR2); assay: Binding affinity to wild-type human partial length ULK3 (M1 to Q290 residues) expressed in mammalian expression system assessed as remaining unbound target protein level at 1000 nM by Kinomescan method relative to control
[10] = target: Cyclin-dependent kinase 9 (Homo sapiens, UniProt P50750); assay: Inhibition of CDK9 in human HL60 cells assessed as decrease in RNA polymerase 2 phosphorylation at Ser 2 residues in CTD domain after 2 hrs by immunoblotting analysis; type: cell-based
[11] = MRT (0 to infinity) in mouse at 3 mg/kg, iv by LC-MS/MS analysis; type: ADME, organism-based; settings: in vivo
[12] = target: TRAF2 and NCK-interacting protein kinase (Homo sapiens) (UniProt Q9UKE5); assay: Binding affinity to wild-type human partial length TNIK (D4 to K311 residues) expressed in bacterial expression system assessed as remaining unbound target protein level at 1000 nM by Kinomescan method relative to control
[13] = test system: Tyrosine-protein kinase ABL1 (Homo sapiens), P00519 [E255K]; assay: Binding affinity to human phosphorylated ABL1 E255K mutant (S229 to K512 residues) expressed in mammalian expression system assessed as remaining unbound target protein level at 1000 nM by Kinomescan method relative to control; in short: as §1
[14] = target: Non-receptor tyrosine-protein kinase TYK2 (Homo sapiens) (UniProt P29597); assay: Binding affinity to wild-type human partial length TYK2 JH2 pseudokinase domain (G556 to D888 residues) expressed in mammalian expression system assessed as remaining unbound target protein level at 1000 nM by Kinomescan method relative to control
[15] = AUC (0 to t) in Sprague-Dawley rat at 20 mg/kg, po by LC-MS/MS analysis; type: ADME, organism-based; settings: in vivo
In short: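 Non-compartmental PK. Male SD rats 190-210 g, mice and beagle dogs acclimatized one week, fasted 12 h with water, split into iv and po groups (mice 48, rats 6, dogs 6). iv 3/3/2 mg/kg (mice/rats/dogs); po 10/20/10 mg/kg; vehicle DMSO in 5% glucose water. Blood at 2 or 5 to 720 min; plasma protein-precipitated with methanol, caffeine internal standard, LC-MS/MS.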

[16] = test system: Mycobacterium tuberculosis; assay: Binding affinity to wild-type Mycobacterium tuberculosis partial length PKNB (M1 to G279 residues) expressed in mammalian expression system assessed as remaining unbound target protein level at 1000 nM by Kinomescan method relative to control
In short: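 KINOMEscan competition binding panel run at 1 μM inhibitor; binding reported as percent of DMSO control (remaining target bound versus vehicle).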

[17] = Antiproliferative activity against human MEC1 cells after 72 hrs by Celltiter-Glo assay; type: functional; settings: MEC1, 72 h
In short: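 Cells seeded at 3000/well in 96-well plates, exposed to serially diluted compound for 72 h at 37 °C, 5% CO2. Viability read by CellTiter-Glo luminescence and normalized to DMSO control. GI50 derived from curve fit, mean of three independent measurements. Culture media: DMEM/10% FBS for adherent lines; IMDM for MV4-11 and MEC-1/2; RPMI 1640 for suspension lines and CHL.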

[18] = Cmax in beagle dog at 10 mg/kg, po by LC-MS/MS analysis; type: ADME, organism-based, Canis lupus familiaris; set-up: dose 10 mg/kg, route oral; settings: in vivo
[19] = target: Tyrosine-protein kinase HCK (Homo sapiens) (UniProt P08631); assay: Binding affinity to wild-type human full length HCK (M22 to P526 residues) expressed in bacterial expression system assessed as remaining unbound target protein level at 1000 nM by Kinomescan method relative to control; in short: as §2
[20] = target: Inhibitor of nuclear factor kappa-B kinase subunit beta (Homo sapiens) (UniProt O14920); assay: Binding affinity to wild-type human full length IKK-beta (M1 to S756 residues) expressed in mammalian expression system assessed as remaining unbound target protein level at 1000 nM by Kinomescan method relative to control; in short: as §2

Cyclin-dependent kinase 9, sequence (P50750 whole entry, the tested form may be a part): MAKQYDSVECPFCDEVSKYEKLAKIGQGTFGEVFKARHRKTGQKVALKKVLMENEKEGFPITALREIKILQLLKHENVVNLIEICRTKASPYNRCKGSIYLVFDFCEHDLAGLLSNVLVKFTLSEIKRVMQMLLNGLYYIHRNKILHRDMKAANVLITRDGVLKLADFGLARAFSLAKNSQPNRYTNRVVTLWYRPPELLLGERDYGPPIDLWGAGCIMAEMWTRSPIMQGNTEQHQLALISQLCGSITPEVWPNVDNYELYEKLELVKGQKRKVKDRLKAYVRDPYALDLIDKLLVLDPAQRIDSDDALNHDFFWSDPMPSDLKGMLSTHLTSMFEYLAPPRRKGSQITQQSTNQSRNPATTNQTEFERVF
TRAF2 and NCK-interacting protein kinase (Homo sapiens), sequence (Q9UKE5 whole entry, looked up, the tested form may be a part): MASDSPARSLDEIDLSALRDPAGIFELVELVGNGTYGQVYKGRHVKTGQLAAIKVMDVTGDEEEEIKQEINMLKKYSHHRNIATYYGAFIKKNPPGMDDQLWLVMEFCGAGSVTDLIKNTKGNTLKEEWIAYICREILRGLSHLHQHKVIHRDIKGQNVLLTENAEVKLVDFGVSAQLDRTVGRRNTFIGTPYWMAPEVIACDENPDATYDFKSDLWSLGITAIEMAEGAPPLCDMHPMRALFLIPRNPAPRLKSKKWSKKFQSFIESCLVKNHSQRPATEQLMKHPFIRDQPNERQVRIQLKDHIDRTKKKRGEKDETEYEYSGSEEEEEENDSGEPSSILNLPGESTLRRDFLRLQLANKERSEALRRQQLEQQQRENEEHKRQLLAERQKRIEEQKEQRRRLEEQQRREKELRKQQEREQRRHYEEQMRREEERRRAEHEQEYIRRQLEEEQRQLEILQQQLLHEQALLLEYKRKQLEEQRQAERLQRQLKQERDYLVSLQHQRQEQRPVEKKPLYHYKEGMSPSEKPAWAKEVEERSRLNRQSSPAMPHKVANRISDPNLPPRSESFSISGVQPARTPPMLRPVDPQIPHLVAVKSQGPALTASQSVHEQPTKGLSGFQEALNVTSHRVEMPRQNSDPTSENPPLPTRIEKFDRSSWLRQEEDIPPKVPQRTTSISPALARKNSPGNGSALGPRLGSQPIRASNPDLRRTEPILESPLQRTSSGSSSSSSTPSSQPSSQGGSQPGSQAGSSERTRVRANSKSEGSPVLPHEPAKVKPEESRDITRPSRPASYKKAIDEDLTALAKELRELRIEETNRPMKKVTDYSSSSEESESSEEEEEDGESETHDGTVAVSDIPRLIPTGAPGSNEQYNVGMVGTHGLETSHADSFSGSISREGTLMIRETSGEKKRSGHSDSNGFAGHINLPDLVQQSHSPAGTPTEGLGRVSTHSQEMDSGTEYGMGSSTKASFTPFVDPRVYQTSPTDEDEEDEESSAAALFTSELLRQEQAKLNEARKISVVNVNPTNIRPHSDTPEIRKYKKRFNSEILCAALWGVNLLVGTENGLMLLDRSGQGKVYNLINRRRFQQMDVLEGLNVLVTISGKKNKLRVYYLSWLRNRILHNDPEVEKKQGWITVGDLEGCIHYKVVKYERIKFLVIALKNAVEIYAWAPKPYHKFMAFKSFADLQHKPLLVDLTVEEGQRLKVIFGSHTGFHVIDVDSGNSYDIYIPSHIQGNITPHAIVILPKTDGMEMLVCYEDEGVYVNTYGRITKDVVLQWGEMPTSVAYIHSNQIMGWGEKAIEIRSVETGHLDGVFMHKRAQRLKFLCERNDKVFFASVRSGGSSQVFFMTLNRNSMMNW
Fibroblast growth factor receptor 4 (Homo sapiens), sequence (P22455 22-802 limits assumed): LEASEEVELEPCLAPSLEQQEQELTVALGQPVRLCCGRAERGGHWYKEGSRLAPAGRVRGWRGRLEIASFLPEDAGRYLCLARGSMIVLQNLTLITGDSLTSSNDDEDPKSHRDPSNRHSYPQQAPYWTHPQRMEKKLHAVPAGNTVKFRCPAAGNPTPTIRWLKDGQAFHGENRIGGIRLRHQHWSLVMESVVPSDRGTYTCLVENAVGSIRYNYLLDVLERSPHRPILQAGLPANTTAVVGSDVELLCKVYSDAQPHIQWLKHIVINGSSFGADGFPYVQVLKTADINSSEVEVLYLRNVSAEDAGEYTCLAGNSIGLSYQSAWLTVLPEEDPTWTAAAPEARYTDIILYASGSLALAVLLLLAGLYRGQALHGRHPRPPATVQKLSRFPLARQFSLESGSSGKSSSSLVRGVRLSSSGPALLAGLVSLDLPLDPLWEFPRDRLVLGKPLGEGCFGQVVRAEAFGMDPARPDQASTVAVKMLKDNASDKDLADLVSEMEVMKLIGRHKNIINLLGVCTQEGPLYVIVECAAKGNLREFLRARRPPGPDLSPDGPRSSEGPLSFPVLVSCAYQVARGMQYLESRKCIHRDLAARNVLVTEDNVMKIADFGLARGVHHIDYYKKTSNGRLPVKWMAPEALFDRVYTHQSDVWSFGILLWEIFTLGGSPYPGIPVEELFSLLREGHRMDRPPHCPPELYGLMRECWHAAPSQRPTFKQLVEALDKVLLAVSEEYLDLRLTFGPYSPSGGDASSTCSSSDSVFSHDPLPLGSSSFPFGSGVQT
Tyrosine-protein kinase ABL1 (Homo sapiens), P00519 [F317L], sequence (P00519 whole entry F317L, the tested form may be a part): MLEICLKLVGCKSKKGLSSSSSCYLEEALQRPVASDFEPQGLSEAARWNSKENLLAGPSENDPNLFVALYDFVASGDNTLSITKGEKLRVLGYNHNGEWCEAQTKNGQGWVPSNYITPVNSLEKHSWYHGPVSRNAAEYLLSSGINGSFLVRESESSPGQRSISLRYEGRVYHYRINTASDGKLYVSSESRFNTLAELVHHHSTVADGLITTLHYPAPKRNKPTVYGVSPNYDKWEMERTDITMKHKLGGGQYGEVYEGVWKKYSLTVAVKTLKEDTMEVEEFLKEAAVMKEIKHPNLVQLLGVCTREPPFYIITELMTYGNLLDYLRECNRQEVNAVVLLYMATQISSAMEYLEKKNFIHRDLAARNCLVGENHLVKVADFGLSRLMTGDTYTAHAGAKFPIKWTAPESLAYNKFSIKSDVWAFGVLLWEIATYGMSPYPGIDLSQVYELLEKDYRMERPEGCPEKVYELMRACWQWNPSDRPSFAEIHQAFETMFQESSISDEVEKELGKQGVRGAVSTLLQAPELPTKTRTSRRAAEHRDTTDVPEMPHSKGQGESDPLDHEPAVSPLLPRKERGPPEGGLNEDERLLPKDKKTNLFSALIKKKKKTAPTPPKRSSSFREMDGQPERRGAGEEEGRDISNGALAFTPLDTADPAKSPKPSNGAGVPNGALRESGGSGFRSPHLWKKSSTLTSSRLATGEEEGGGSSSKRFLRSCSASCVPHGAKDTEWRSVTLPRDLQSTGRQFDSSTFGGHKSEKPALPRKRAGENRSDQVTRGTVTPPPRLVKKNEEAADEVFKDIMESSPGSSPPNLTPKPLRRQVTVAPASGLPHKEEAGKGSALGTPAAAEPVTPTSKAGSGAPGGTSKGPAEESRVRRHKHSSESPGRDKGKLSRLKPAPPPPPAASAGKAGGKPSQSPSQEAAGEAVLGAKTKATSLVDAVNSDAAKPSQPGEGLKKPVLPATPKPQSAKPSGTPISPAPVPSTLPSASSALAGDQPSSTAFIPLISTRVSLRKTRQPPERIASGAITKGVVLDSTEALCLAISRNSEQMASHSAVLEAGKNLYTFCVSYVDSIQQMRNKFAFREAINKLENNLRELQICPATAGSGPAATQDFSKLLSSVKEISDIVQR
Tyrosine-protein kinase ABL1 (Homo sapiens), P00519 [E255K], sequence (P00519 whole entry E255K, the tested form may be a part): as the sequence (P00519 whole entry F317L, the tested form may be a part) above, with E255K, L317F counted along it
NUAK family SNF1-like kinase 2 (Homo sapiens), sequence (Q9H093 whole entry, the tested form may be a part): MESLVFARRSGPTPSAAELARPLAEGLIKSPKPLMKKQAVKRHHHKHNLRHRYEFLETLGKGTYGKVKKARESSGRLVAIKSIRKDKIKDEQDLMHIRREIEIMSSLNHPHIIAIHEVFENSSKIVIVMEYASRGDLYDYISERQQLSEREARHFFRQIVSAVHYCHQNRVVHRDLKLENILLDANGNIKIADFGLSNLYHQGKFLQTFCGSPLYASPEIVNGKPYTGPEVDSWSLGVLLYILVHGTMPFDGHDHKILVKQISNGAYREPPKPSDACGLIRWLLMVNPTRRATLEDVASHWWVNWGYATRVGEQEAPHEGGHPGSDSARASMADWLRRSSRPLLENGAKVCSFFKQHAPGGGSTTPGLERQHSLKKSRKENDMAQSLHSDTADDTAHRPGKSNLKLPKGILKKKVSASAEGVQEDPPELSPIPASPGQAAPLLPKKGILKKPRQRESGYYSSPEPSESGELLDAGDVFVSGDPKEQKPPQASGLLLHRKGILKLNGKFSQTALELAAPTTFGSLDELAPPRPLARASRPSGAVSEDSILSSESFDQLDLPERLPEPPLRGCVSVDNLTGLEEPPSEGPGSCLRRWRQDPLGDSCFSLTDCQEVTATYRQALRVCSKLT
Serine/threonine-protein kinase ULK3 (Homo sapiens), sequence (Q6PHR2 whole entry, the tested form may be a part): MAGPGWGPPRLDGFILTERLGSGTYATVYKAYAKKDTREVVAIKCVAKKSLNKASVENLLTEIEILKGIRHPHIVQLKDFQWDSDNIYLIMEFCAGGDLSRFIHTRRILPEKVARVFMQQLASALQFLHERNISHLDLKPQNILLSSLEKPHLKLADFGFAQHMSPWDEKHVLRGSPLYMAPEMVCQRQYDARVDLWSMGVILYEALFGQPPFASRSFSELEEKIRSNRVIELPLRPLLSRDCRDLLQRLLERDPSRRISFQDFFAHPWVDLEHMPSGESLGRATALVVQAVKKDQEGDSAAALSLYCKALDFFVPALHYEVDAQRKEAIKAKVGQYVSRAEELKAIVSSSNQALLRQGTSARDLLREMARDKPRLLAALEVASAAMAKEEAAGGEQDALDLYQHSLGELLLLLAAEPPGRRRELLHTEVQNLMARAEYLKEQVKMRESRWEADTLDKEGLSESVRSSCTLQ

COCCN[C@H]1CC[C@H](Nc2cc(-c3csc(NCC4(C#N)CCOCC4)n3)c(Cl)cn2)CC1
Activity [1]: 100%
Activity [2]: 87%
MRT last [3]: 4.69 h
Activity [4]: 100%
Activity [5]: 100%
Activity [6]: 93%
Activity (MV4-11): inactive
Activity [7]: 100%
Activity [8]: 100%
Activity [9]: 100%
EC50 [10]: < 100 nM
inhibition [10]: Dose-dependent effect
MRT inf [11]: 1.58 h
Activity [12]: 64%
Activity [13]: 72%
Activity [14]: 100%
AUC(0-t) [15]: 1780 ng·h/mL
Activity [16]: 84%
GI50 [17]: 11 to 37 nM
Cmax [18]: 771 ng/mL
Activity [19]: 100%
Activity [20]: 90%
